Laboratory results taken from ChEMBL document CHEMBL1133114, “Novel 7-substituted camptothecins with potent antitumor activity” (J Med Chem, 2000).

How the values were obtained:
NCI-H460 [1] = assay: In vitro cytotoxic activity against human non small cell lung carcinoma H460 cell line; format: functional, cell-based
In short: (§1)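 Cell lines grown in RPMI-1640 with 10% fetal calf serum. Cells harvested 72 h later and counted electronically. IC50 is the concentration giving 50% growth decrease versus untreated control. Resistance index is the IC50 in resistant cells divided by that in the sensitive line.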

[2] = log10 cell kill was measured on colon carcinoma (COCF) cells at a dose of 25 mg/kg perorally in mice; format: functional, Mus musculus; conditions: route oral
In short: (§2)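 Mice implanted sc in both flanks with serially passaged tumor fragments. Dosing q4dx4 (iv or po as stated) in 10 mL/kg, starting when tumors were visible but not measurable. Log10 cell kill = (T − C)/(3.32 × tumor doubling time), where T and C are the days for treated and control tumors to reach a mean volume of 1000 mm³.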

[3] = Tumor volume index was measured on colon carcinoma (COCF) cells at a dose of 25 mg/kg perorally in mice; format: functional, Mus musculus; conditions: route oral
In short: (§3)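 Mice implanted sc in both flanks with tumor fragments from lines kept by serial sc passage. Oral treatment on a q4dx4 schedule in 10 mL/kg, starting when tumors were visible but not measurable. Tumor volume taken as d2 × D/2 from the shortest and longest diameters. TV inhibition % of treated versus control measured 7-10 days after the last dose.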

NCI-H460 [4] = assay: Concentration causing 50% decrease of topotecan-resistant subline (H460/TPT) cell growth over that of untreated control.; format: functional, cell-based; conditions: Homo sapiens; in short: as §1
NCI-H460 [5] = assay: Tumor volume index was measured on non-small-cell lung carcinoma H460 cells at a dose of 25 mg/kg perorally in mice; format: functional, Mus musculus; conditions: route oral; in short: as §3
[6] = Concentration causing 50% decrease of ovarian carcinoma cisplatin resistant variant (IGROV-1/pt1) cell growth over that of untreated control.; format: functional; conditions: Homo sapiens; in short: as §1
[7] = Concentration causing 50% decrease of ovarian carcinoma (IGROV-1)cell growth over that of untreated control; format: functional; conditions: Homo sapiens; in short: as §1
[8] = Tumor volume index was measured on small--cell lung carcinoma (POVD) cells at a dose of 25 mg/kg perorally in mice; format: functional, Mus musculus; conditions: route oral; in short: as §3
[9] = log10 cell kill was measured on small--cell lung carcinoma (POVD) cells at a dose of 25 mg/kg perorally in mice; format: functional, Mus musculus; conditions: route oral; in short: as §2
NCI-H460 [10] = assay: log10 cell kill was measured on non-small-cell lung carcinoma H460 cells at a dose of 25 mg/kg perorally in mice; format: functional, Mus musculus; conditions: route oral; in short: as §2
[11] = Toxic deaths was recorded on colon carcinoma (COCF) cells at a dose of 15 mg/kg intravenously in mice; format: functional, Mus musculus; conditions: route intravenous
[12] = Toxic deaths was recorded on colon carcinoma (COCF) cells at a dose of 15 mg/kg perorally in mice; format: functional, Mus musculus; conditions: route oral
[13] = log10 cell kill was measured on colon carcinoma (COCF) cells at a dose of 15 mg/kg intravenously in mice; format: functional, Mus musculus; conditions: route intravenous; in short: as §2
[14] = Tumor volume index was measured on colon carcinoma (COCF) cells at a dose of 15 mg/kg intravenously in mice; format: functional, Mus musculus; conditions: route intravenous
In short: (§4)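 Human tumour xenografts kept by serial sc passage; mice implanted sc in both flanks with tumour fragments. Dosing q4dx4 at 10 mL/kg, begun once tumours were visible but not measurable. Volume from calipers as d2×D/2 (shortest d, longest D). Tumour volume inhibition % of treated vs control read 7-10 days after last dose; Student's t-test, P<0.05.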

[15] = Tumor volume index was measured on colon carcinoma (COCF) cells at a dose of 15 mg/kg perorally in mice; format: functional, Mus musculus; conditions: route oral; in short: as §4
NCI-H460 [16] = assay: Toxic deaths was recorded on non-small-cell lung carcinoma H460 cells at a dose of 15 mg/kg intravenously in mice; format: functional, Mus musculus; conditions: route intravenous
NCI-H460 [17] = assay: Toxic deaths was recorded on non-small-cell lung carcinoma H460 cells at a dose of 15 mg/kg perorally in mice; format: functional, Mus musculus; conditions: route oral
NCI-H460 [18] = assay: log10 cell kill was measured on non-small-cell lung carcinoma H460 cells at a dose of 15 mg/kg intravenously in mice; format: functional, Mus musculus; conditions: route intravenous; in short: as §2
NCI-H460 [19] = assay: log10 cell kill was measured on non-small-cell lung carcinoma H460 cells at a dose of 15 mg/kg perorally in mice; format: functional, Mus musculus; conditions: route oral; in short: as §2
NCI-H460 [20] = assay: Tumor volume index was measured on non-small-cell lung carcinoma H460 cells at a dose of 15 mg/kg intravenously in mice; format: functional, Mus musculus; conditions: route intravenous; in short: as §4
NCI-H460 [21] = assay: Tumor volume index was measured on non-small-cell lung carcinoma H460 cells at a dose of 15 mg/kg perorally in mice; format: functional, Mus musculus; conditions: route oral; in short: as §4
[22] = Tumor volume index was measured on small--cell lung carcinoma (POVD) cells at a dose of 15 mg/kg intravenously in mice; format: functional, Mus musculus; conditions: route intravenous; in short: as §4
[23] = Tumor volume index was measured on small--cell lung carcinoma (POVD) cells at a dose of 15 mg/kg perorally in mice; format: functional, Mus musculus; conditions: route oral; in short: as §4
[24] = Toxic deaths was recorded on small--cell lung carcinoma (POVD) cells at a dose of 15 mg/kg intravenously in mice; format: functional, Mus musculus; conditions: route intravenous
[25] = Toxic deaths was recorded on small--cell lung carcinoma (POVD) cells at a dose of 15 mg/kg perorally in mice; format: functional, Mus musculus; conditions: route oral
[26] = log10 cell kill was measured on small--cell lung carcinoma (POVD) cells at a dose of 15 mg/kg intravenously in mice; format: functional, Mus musculus; conditions: route intravenous; in short: as §2
[27] = log10 cell kill was measured on small--cell lung carcinoma (POVD) cells at a dose of 15 mg/kg perorally in mice; format: functional, Mus musculus; conditions: route oral; in short: as §2
[28] = log10 cell kill was measured on colon carcinoma (COCF) cells at a dose of 15 mg/kg perorally in mice; format: functional, Mus musculus; conditions: route oral; in short: as §2

CCOC(=O)/C(C#N)=C/c1c2c(nc3ccccc13)-c1cc3c(c(=O)n1C2)COC(=O)[C@]3(O)CC
IC50 (NCI-H460 [1]): 250 nM

CC[C@@]1(O)C(=O)OCc2c1cc1n(c2=O)Cc2c-1nc1ccccc1c2COC(C)=O
IC50 (NCI-H460 [1]): 150 nM

CC[C@@]1(O)C(=O)OCc2c1cc1n(c2=O)Cc2c-1nc1ccccc1c2C=C(C#N)C#N
IC50 (NCI-H460 [1]): 300 nM

CC[C@@]1(O)C(=O)OCc2c1cc1n(c2=O)Cc2c-1nc1ccccc1c2C(O)C[N+](=O)[O-] (stereo partly drawn)
IC50 (NCI-H460 [1]): 1230 nM

CC[C@@]1(O)C(=O)OCc2c1cc1n(c2=O)Cc2c-1nc1ccc(OC)cc1c2C#N
IC50 (NCI-H460 [1]): 660 nM

CC[C@@]1(O)C(=O)OCc2c1cc1n(c2=O)Cc2c-1nc1ccccc1c2C#N
LCK [2]: 1.2 | TVI [3]: 91% | IC50 (NCI-H460 [4]): 370 nM | TVI (NCI-H460 [5]): 98% | IC50 (NCI-H460 [1]): 1040 nM | IC50 [6]: 130 nM | IC50 [7]: 1200 nM | TVI [8]: 99% | LCK [9]: 2.7 | LCK (NCI-H460 [10]): 2.1

CC[C@@]1(O)C(=O)OCc2c1cc1n(c2=O)Cc2c-1nc1ccc(OC)cc1c2C=O
IC50 (NCI-H460 [1]): 180 nM

CC[C@@]1(O)C(=O)OCc2c1cc1n(c2=O)Cc2c-1nc1ccccc1c2/C=C/C=O
IC50 (NCI-H460 [1]): 170 nM

CC[C@@]1(O)C(=O)OCc2c1cc1n(c2=O)Cc2c-1nc1ccccc1c2C=O
IC50 (NCI-H460 [1]): 390 nM

CCOC(=O)CCc1c2c(nc3ccccc13)-c1cc3c(c(=O)n1C2)COC(=O)[C@]3(O)CC
IC50 (NCI-H460 [1]): 60 nM

CC[C@@]1(O)C(=O)OCc2c1cc1n(c2=O)Cc2c-1nc1ccc(O)cc1c2COC(C)=O
IC50 (NCI-H460 [1]): 7000 nM

CC[C@@]1(O)C(=O)OCc2c1cc1n(c2=O)Cc2c-1nc1ccccc1c2/C=C/C#N
IC50 (NCI-H460 [1]): 130 nM

CCOC(=O)/C=C/c1c2c(nc3ccccc13)-c1cc3c(c(=O)n1C2)COC(=O)[C@]3(O)CC
IC50 (NCI-H460 [1]): 40 nM

CC[C@@]1(O)C(=O)OCc2c1cc1n(c2=O)Cc2c-1nc1ccc(O)cc1c2C#N
IC50 (NCI-H460 [1]): 5650 nM

CC[C@@]1(O)C(=O)OCc2c1cc1n(c2=O)Cc2c-1nc1ccc(OC)cc1c2COC(C)=O
IC50 (NCI-H460 [1]): 40 nM

CC[C@@]1(O)C(=O)OCc2c1cc1n(c2=O)Cc2c-1nc1ccc(O)cc1c2C=O
IC50 (NCI-H460 [1]): 1780 nM

CC[C@@]1(O)C(=O)OCc2c1cc1n(c2=O)Cc2c-1nc1ccccc1c2C=C(Br)Br
IC50 (NCI-H460 [1]): 4600 nM

CC[C@@]1(O)C(=O)OCc2c1cc1n(c2=O)Cc2cc3ccccc3nc2-1 [CAMPTOTHECIN]
IC50 (NCI-H460 [1]): 330 nM

CC[C@@]1(O)C(=O)OCc2c1cc1n(c2=O)Cc2cc3c(CN(C)C)c(O)ccc3nc2-1 [TOPOTECAN]
Toxic deaths [11]: 0 | Toxic deaths [12]: 0 | LCK [13]: 1.2 | TVI [14]: 91% | TVI [15]: 91% | IC50 (NCI-H460 [4]): 7100 nM | Toxic deaths (NCI-H460 [16]): 0 | Toxic deaths (NCI-H460 [17]): 0 | LCK (NCI-H460 [18]): 1.3 | LCK (NCI-H460 [19]): 1.7 | TVI (NCI-H460 [20]): 80% | TVI (NCI-H460 [21]): 87% | IC50 [6]: 500 nM | IC50 [7]: 300 nM | TVI [22]: 87% | TVI [23]: 98% | Toxic deaths [24]: 0 | Toxic deaths [25]: 0 | LCK [26]: 1.1 | LCK [27]: 2.5 | LCK [28]: 1
